Screens (PubChem)
In the library only some 2.9% were active in any assay of this set; here they are far more common.
SENP1 FRET inh: SENP1 (human) catalytic domain inhibition. Q9P0U3. recombinant SENP1 catalytic domain, CyPet-SUMO1-YPet FRET cleavage. inhibition, % at 10 µM. 360,000 tested, 0.21% active. AID 624204;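 active = inhibition at least 30% at 10 µM, raw YFP signal under a set limit, fluorescence ratio 0.5 to 1.5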;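 note: 0% = enzyme with DMSO and 100% = no enzyme wells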
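Test system: human SENP1 catalytic domain; medium: Tris pH 8 buffer plus EDTA, NaCl, BME, BSA, NP40, catalase; incubation: 50 min reaction at room temperature; technique: FRET, CFP and YFP emission; controls: no-enzyme low control and enzyme-plus-DMSO high control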
SENP8 block-1: inhibitors of human SENP8 protease | recombinant SENP8, Nedd8 substrate fluorescence | inhibition, % at 20 µM | 360,000 tested, 0.64% active | AID 602440; in the data active = inhibition mostly above about 40%, no sharp cut-off; inactive = mostly below about 27%
Target sequence (Q96LD8 whole entry, looked up): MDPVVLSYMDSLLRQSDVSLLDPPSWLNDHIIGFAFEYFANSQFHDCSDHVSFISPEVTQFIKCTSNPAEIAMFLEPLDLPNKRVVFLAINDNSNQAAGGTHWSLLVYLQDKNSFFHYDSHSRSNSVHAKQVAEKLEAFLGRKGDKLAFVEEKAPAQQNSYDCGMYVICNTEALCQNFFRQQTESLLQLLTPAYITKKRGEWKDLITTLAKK
SENP6 block: inhibitors of human SENP6 protease. Q9GZR1. Recombinant SENP6 catalytic domain, aminoluciferin luminescence. inhibition, % at 10 µM. 330,000 tested, 1.8% active;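 active = inhibition above about 50% at the single tested dose, limit read from the data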;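 note: plate controls were DMSO wells with enzyme for no effect and DMSO wells lacking enzyme for full effect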
Target sequence (Q9GZR1 628-1112 limits assumed): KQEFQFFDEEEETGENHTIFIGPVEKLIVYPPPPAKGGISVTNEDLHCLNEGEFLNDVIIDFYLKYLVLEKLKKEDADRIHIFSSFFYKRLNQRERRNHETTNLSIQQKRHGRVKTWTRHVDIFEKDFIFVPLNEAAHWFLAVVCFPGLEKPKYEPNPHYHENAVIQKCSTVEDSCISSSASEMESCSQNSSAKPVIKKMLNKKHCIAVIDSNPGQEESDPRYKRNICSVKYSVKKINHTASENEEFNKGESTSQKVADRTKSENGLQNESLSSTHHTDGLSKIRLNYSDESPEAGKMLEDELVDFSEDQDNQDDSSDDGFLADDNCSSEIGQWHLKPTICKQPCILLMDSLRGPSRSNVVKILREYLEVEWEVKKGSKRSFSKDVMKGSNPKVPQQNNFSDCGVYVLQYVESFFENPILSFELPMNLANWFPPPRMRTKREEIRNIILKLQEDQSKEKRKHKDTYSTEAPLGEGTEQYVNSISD
SENP8 block-2: SENP8 protease inhibition; Q96LD8; purified SENP8, Z-RLRGG-aminoluciferin cleavage, luminescence; 330,000 tested, 1.2% active; inhibition, % at 10 µM; in the data active = inhibition above about 50%
SENP7 block: inhibitors of human SENP7 protease; recombinant SENP7, Z-RLRGG-aminoluciferin luminescence, 40 min; 330,000 tested, 1.5% active; inhibition, % at 5 µM; Q9BQF6;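 active = inhibition above about 50% at the single test dose, limit read from the data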;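 note: plate controls were DMSO with enzyme for no effect and no enzyme buffer wells for full effect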
Apaf1 inhib: inhibitors of human Apaf-1 apoptosome; O14727; inhibition, % at 20 µM; 330,000 tested, 0.71% active; AID 489030; reconstituted apoptosome caspase-3 activity, DEVD-Rh110 fluorescence; active = inhibition of at least 40% at 20 µM;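 note: plate controls were DMSO wells for no effect and DEVD-CHO caspase inhibitor wells for full effect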
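Medium: Hepes buffer, pH 7.5 / System: biochemical Apaf-1 apoptosome reconstitution / Measured by: Rh110 fluorescence, excitation 480 nm, emission 540 nm / Times: compound with Apaf-1, dATP, procaspase-3 30 min, then 50 min reaction, room temperature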
SENP8 conf: confirmation of human SENP8 protease inhibitors | shares compounds with SENP7 block | 6,200 tested, 40% active | inhibition, % at 12.5 µM | Recombinant SENP8, Z-RLRGG-aminoluciferin luminescence, 60 min;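 active = mean inhibition across replicates above about 50%, limit read from the data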
SENP6 confirm: confirmation of human SENP6 protease inhibitors; 6,200 tested, 58% active; recombinant SENP6, Z-RLRGG-aminoluciferin luminescence; shares compounds with SENP7 block; AID 488915; inhibition, % at 12.5 µM
SENP7 confirm: confirmation of human SENP7 protease inhibitors; shares compounds with SENP7 block; recombinant SENP7, Z-RLRGG-aminoluciferin luminescence, 40 min; inhibition, % at 12.5 µM; 6,200 tested, 69% active
Casp3 SENP sel: inhibits human caspase-3 in SENP selectivity test; purified caspase-3, Z-DEVD-aminoluciferin luminescence, 60 min; inhibition, % at 12.5 µM; shares compounds with SENP7 block; AID 488918; 6,200 tested, 60% active;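 active = mean inhibition above about 50%, limit read from the data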;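 note: plate controls were enzyme with DMSO for no effect and wells without caspase-3 for full effect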
SENP luc ctr: counter-screen for SENP inhibitors: luminescence interference | 6,200 tested, 39% active | shares compounds with SENP7 block | inhibition, % at 12.5 µM | Pre-incubated SENP8/Z-RLRGG-aminoluciferin, luciferase luminescence interference;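 active = mean inhibition above about 50% when retested at one dose, limit read from the data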;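 note: plate controls were DMSO wells with completed reaction for no effect and substrate without enzyme for full effect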
An asterisk follows results filed as active.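 Rule for the calls, unless noted: active = mean inhibition above about 50% in the one-dose retest (limit read from the data); inactive = the rest.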

For Cc1ccc(N=Nc2c(O)[nH]c3ccc(F)cc23)cc1 the results were SENP1 FRET inh 27.9, SENP8 block-1 15.6, SENP6 block -1.2, SENP8 block-2 -4.3, SENP7 block 5.8 and Apaf1 inhib 8.4.
`Cc1ccc(/C=C2\OC(=O)c3ccccc32)cc1` gave SENP1 FRET inh -21.7, SENP8 block-1 -189.6, SENP6 block 67.9*, SENP8 block-2 55.9*, SENP7 block 86.4*, Apaf1 inhib -0.5, SENP8 conf 0.2, SENP6 confirm 15.0, SENP7 confirm 24.7, Casp3 SENP sel 30.5 and SENP luc ctr 11.3.
Screening O=C(Nc1nc2ccccc2[nH]1)c1ccc(OC(F)F)cc1 returned SENP1 FRET inh 12.0, SENP8 block-1 3.3, SENP6 block 94.8*, SENP8 block-2 89.3*, SENP7 block 95.9*, Apaf1 inhib 10.0, SENP8 conf 81.2*, SENP6 confirm 93.4*, SENP7 confirm 100.9*, Casp3 SENP sel 94.9* and SENP luc ctr 61.8*.
`CCc1ccc(OC2(C)CCN(Cc3ccc4c(c3)OCCO4)C2)cc1` (centres undefined) gave SENP1 FRET inh 3.3 and SENP8 block-1 26.8.
For COc1ccc(-c2coc3cc(O)c(OC)cc3c2=O)cc1 the results were SENP1 FRET inh -1.6, SENP8 block-1 -494.7, SENP6 block 45.8, SENP8 block-2 38.7, SENP7 block 53.4*, Apaf1 inhib -0.9, SENP8 conf 27.2, SENP6 confirm 27.3, SENP7 confirm 74.7*, Casp3 SENP sel 75.0* and SENP luc ctr 55.8*.
Screening COc1cccc(C(=O)O[C@H]2[C@H](C)NS(=O)(=O)[C@H]3C[C@@H]4C=C[C@]23O4)c1 returned SENP1 FRET inh 0.3, SENP8 block-1 8.4, SENP6 block 68.2*, SENP8 block-2 -8.7, SENP7 block -2.4, Apaf1 inhib 1.2, SENP8 conf 11.0, SENP6 confirm 3.2, SENP7 confirm -1.2, Casp3 SENP sel -5.0 and SENP luc ctr -4.7.
COc1ccc(C)c2sc(=NC(=O)c3ccccc3)n(C)c12 was read as SENP1 FRET inh 0.6, SENP8 block-1 -388.0, SENP6 block 14.9, SENP8 block-2 5.9, SENP7 block 99.0*, Apaf1 inhib 18.5, SENP8 conf 4.5, SENP6 confirm 78.3*, SENP7 confirm 85.4*, Casp3 SENP sel 90.2* and SENP luc ctr 11.5.
c1csc(-c2cnc3ccccc3n2)c1 was read as SENP1 FRET inh -22.9, SENP8 block-1 -281.5, SENP6 block 67.4*, SENP8 block-2 30.6, SENP7 block 58.9*, Apaf1 inhib 2.4, SENP8 conf 12.1, SENP6 confirm 54.3*, SENP7 confirm 83.3*, Casp3 SENP sel 58.5* and SENP luc ctr 11.2.
For Cc1nc(Nc2ccccc2)sc1-c1ccccc1 the results were SENP1 FRET inh 2.6, SENP8 block-1 -110.5, SENP6 block 90.1*, SENP8 block-2 82.5*, SENP7 block 89.6*, Apaf1 inhib 17.2, SENP8 conf 93.9*, SENP6 confirm 93.8*, SENP7 confirm 99.7*, Casp3 SENP sel 70.7* and SENP luc ctr 37.7.
Screening Cc1cc2c3c(c1)C(C)CC(C)(C)N3C(=O)C2=O (centres undefined) returned SENP1 FRET inh 1.5, SENP8 block-1 8.6, SENP6 block -9.0, SENP8 block-2 9.0, SENP7 block -6.5 and Apaf1 inhib 1.9.
Screening O=C(Oc1ccc(-c2cnc3ccccc3n2)cc1)c1ccc(Br)o1 returned SENP1 FRET inh 2.4, SENP8 block-1 -47.4, SENP6 block 51.0*, SENP8 block-2 41.5, SENP7 block 74.6*, Apaf1 inhib -3.4, SENP8 conf 13.0, SENP6 confirm 22.1, SENP7 confirm 24.0, Casp3 SENP sel 63.7* and SENP luc ctr 19.7.
For Fc1ccc2cnc(-c3cccnc3)cc2c1 the results were SENP1 FRET inh 1.6, SENP8 block-1 5.5, SENP6 block 1.8, SENP8 block-2 -6.1, SENP7 block 4.7 and Apaf1 inhib 9.7.
Screening CCCN(CC(=O)Nc1ccccc1C)C(=O)c1ccc(S(=O)(=O)N2CCC(C)CC2)cc1 returned SENP1 FRET inh 2.4, SENP8 block-1 16.6, SENP6 block -10.4, SENP8 block-2 -4.4, SENP7 block 2.5 and Apaf1 inhib 11.4.
O=c1cc(CCl)[nH]c2nc3ccccc3n12 was read as SENP1 FRET inh -1.1, SENP8 block-1 -353.8, SENP6 block -8.4, SENP8 block-2 -11.9, SENP7 block -4.7 and Apaf1 inhib -3.4.
`COc1cc(/C=C2/SC(=S)NC2=O)ccc1OS(=O)(=O)c1ccc(C)cc1` gave SENP1 FRET inh 6.0, SENP8 block-1 19.6, SENP6 block -3.0, SENP8 block-2 8.2, SENP7 block 5.1 and Apaf1 inhib 9.6.
`O=c1cc(/C=C/c2ccccc2)oc2ccccc12` gave SENP1 FRET inh 1.2, SENP8 block-1 -114.3, SENP6 block 62.3*, SENP8 block-2 55.3*, SENP7 block 48.6, Apaf1 inhib 14.5, SENP8 conf -3.1, SENP6 confirm 77.8*, SENP7 confirm 93.2*, Casp3 SENP sel 64.3* and SENP luc ctr 72.9*.
`COC(=O)Cc1ccccc1NS(=O)(=O)c1ccc(C)cc1` gave SENP1 FRET inh 3.1 and SENP8 block-1 13.0.
Screening COc1ccc(CSc2nc3ccccc3[nH]2)cc1 returned SENP1 FRET inh 0.8, SENP8 block-1 26.7, SENP6 block 96.1*, SENP8 block-2 87.7*, SENP7 block 94.2*, Apaf1 inhib 1.2, SENP8 conf 92.3*, SENP6 confirm 93.7*, SENP7 confirm 100.4*, Casp3 SENP sel 92.0* and SENP luc ctr 92.6*.
